Active and inactive are the calls of the source. No cut-off for these calls is given here.
Columns and labels:
[1] = system: LNCaP; assay: Inhibition of prostate specific antigen expression in human LNCAP cells at 0.625 to 20 uM in presence of fetal bovine serum; type: functional, cell-based
[2] = system: LNCaP; assay: Inhibition of prostate specific antigen expression in human LNCAP cells at 0.625 to 5 uM in presence of fetal bovine serum; type: functional, cell-based
[3] = system: LNCaP; assay: Inhibition of prostate specific antigen expression in human LNCAP cells at 1.25 to 10 uM in presence of fetal bovine serum; type: functional, cell-based
[4] = target: T1, Androgen receptor (Rattus norvegicus) (UniProt P15207); assay: Antagonist activity at androgen receptor in rat prostate gland at 1.25 to 10 uM by luciferase reporter gene assay; type: functional, tissue-based
T1 sequence (whole entry): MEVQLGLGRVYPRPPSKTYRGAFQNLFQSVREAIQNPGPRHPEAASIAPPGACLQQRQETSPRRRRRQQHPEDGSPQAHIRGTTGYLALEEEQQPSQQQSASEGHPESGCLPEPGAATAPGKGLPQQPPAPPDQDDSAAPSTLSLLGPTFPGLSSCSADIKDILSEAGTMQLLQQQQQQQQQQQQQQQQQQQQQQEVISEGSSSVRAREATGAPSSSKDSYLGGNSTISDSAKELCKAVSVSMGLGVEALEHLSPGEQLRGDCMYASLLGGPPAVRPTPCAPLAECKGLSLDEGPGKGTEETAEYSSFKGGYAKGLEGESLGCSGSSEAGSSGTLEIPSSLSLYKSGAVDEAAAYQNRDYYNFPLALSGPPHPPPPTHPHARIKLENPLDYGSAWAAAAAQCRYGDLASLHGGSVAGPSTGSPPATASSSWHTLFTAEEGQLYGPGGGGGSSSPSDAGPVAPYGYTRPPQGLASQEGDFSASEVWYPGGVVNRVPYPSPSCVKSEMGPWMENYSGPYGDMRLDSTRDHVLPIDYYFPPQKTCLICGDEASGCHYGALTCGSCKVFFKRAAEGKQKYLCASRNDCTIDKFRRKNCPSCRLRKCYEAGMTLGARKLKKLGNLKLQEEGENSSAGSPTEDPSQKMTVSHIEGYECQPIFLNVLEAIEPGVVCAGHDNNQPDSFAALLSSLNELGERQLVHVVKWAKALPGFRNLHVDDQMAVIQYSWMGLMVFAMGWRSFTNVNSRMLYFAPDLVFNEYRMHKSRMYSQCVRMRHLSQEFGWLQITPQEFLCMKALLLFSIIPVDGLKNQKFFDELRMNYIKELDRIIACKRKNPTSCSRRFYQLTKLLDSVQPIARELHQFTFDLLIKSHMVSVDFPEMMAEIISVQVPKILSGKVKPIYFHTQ

[5] = system: LNCaP; assay: Inhibition of prostate specific antigen expression in human LNCAP cells in presence of fetal bovine serum; type: functional, cell-based
[6] = system: LAPC4; assay: Antitumor activity against human castration and bicalutamide-resistant LAPC4 cells xenografted in SCID mouse assessed as change in tumor volume at 10 mg/kg measured up to 20 days; type: functional, organism-based; set-up: dose 10 mg/kg
[7] = system: LAPC4; assay: Antitumor activity against human castration and bicalutamide-resistant LAPC4 cells xenografted in SCID mouse assessed as change in tumor volume measured up to 50 days; type: functional
[8] = system: LNCaP; assay: Inhibition of prostate specific antigen secretion in human LNCAP cells expressing androgen receptor at 1.25 to 10 uM in presence of charcoal stripped serum; type: functional, cell-based
Outline: (§1)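 LNCaP/AR cells were made by viral infection with an AR cDNA to express 3–5 fold higher AR levels, mimicking CRPC. They were assayed in charcoal-stripped serum to mimic androgen depletion. Read-out was PSA level, with DMSO as the vehicle.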

[9] = system: LNCaP; assay: Inhibition of prostate specific antigen secretion in human LNCAP cells expressing androgen receptor in presence of charcoal stripped serum; type: functional, cell-based; outline: as §1
[10] = system: Serum; assay: Drug level in SCID mouse serum at 10 mg/kg, iv; type: ADME, organism-based; set-up: dose 10 mg/kg, route intravenous; details: in vivo, read-out: Drug uptake
[11] = system: LNCaP; assay: Inhibition of prostate specific antigen expression in human LNCAP cells at 100 to 1000 nM in presence of fetal bovine serum; type: functional, cell-based
[12] = target: T1, Androgen receptor (Rattus norvegicus); assay: Antagonist activity at androgen receptor in rat prostate gland at 0.625 to 20 uM by luciferase reporter gene assay; type: functional, tissue-based
[13] = system: LNCaP; assay: Cytostatic activity against human castration-resistant LNCAP cells expressing androgen receptor xenografted in SCID mouse assessed as change in tumor size at 10 mg/kg qd measured up to 18 days; type: functional, organism-based; set-up: dose 10 mg/kg
[14] = system: LNCaP; assay: Cytostatic activity against human castration-resistant LNCAP cells expressing androgen receptor xenografted in SCID mouse assessed as change in tumor size at 50 mg/kg qd measured up to 18 days; type: functional, organism-based; set-up: dose 50 mg/kg
[15] = system: LNCaP; assay: Antitumor activity against human castration-resistant LNCAP cells expressing androgen receptor xenografted in SCID mouse assessed as change in tumor size at 10 mg/kg qd for 31 days; type: functional, organism-based; set-up: dose 10 mg/kg
Outline: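 AR-overexpressing LNCaP cells were injected subcutaneously into the flanks of castrated SCID mice. Once tumors reached about 100–200 cubic mm, mice were randomized into groups of six. Vehicle or compound was given orally every day, and tumor volume change was followed.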

[16] = system: LNCaP; assay: Inhibition of prostate specific antigen secretion in human LNCAP cells expressing androgen receptor at 100 to 1000 nM in presence of charcoal stripped serum; type: functional, cell-based; outline: as §1

SMILES: Cc1ccc(N2C(=S)N(c3ccc(C#N)c(C(F)(F)F)c3)C(=O)C23CCC3)cc1
- Activity [1]: Active
- Activity [2]: Active
- Activity [3]: Active
- Activity [4]: Active
- IC50 [5]: 124 nM
- Activity [6]: Active
- Activity [7]: Dose-dependent effect
- inhibition [8]: Active

SMILES: CNC(=O)CCCc1ccc(N2C(=S)N(c3ccc(C#N)c(C(F)(F)F)c3)C(=O)C23CCC3)cc1
- IC50 [5]: 92 nM
- inhibition [8]: Active
- IC50 [9]: 92 nM
- concentration [10]: 390 µM
- Activity [11]: Active

SMILES: Cc1ccc(N2C(=S)N(c3ccc(C#N)c(C(F)(F)F)c3)C(=O)C2(C)C)cc1
- Activity [1]: Active
- Activity [12]: inactive
- Activity [2]: Active
- Activity [3]: Active
- Activity [4]: Active
- Activity [6]: Active

SMILES: CC(O)(CS(=O)(=O)c1ccc(F)cc1)C(=O)Nc1ccc(C#N)c(C(F)(F)F)c1 (stereo not drawn) [BICALUTAMIDE]
- inhibition [8]: inactive
- concentration [10]: 10000 µM

SMILES: CNC(=O)c1ccc(N2C(=S)N(c3ccc(C#N)c(C(F)(F)F)c3)C(=O)C23CCC3)cc1F
- inhibition [9]: Dose-dependent effect
- concentration [10]: 9900 µM
- Activity [13]: Active
- Activity [14]: Active
- Activity [15]: Active
- Activity [11]: Active
- Activity [16]: Active

— ChEMBL document CHEMBL1155462, “Structure-activity relationship for thiohydantoin androgen receptor antagonists for castration-resistant prostate cancer (CRPC)” (J Med Chem, 2010)
